From ChEMBL document CHEMBL4689842, “EUbOPEN Chemogenomics Library wave 1” (2021)

Tested on: HEK-293T
Assay: Multiplex assay against HEK293T;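 for Population Tubulin-Different-Phenotype (%): share of the cells with healthy nuclei that show this phenotype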
Type: toxicity, cell-based
Settings: human
Summary of the method: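 Tubulin, mitochondrial-mass and membrane-permeability phenotypes are per cents of healthy-nucleus cells. Cells were gated by CellPathfinder machine learning into Hoechst high-intensity objects or normal cells, normal cells into healthy, pyknosed or fragmented nuclei, and pyknosed cells into mitotic or apoptotic. Before that, live cells stained at seeding with Hoechst33342, BioTracker Green Microtubule Cytoskeleton Dye, MitoTracker Red and Annexin V Alexa Fluor 680 were imaged on a CQ1 microscope at 37°C and 5% CO2 after compound addition.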

[1] = 12 h, 1 µM, compound concentration 1 uM, replicate 1
[2] = 12 h, 1 µM, compound concentration 1 uM, replicate 2
[3] = 12 h, 10 µM, compound concentration 10 uM, replicate 1
[4] = 12 h, 10 µM, compound concentration 10 uM, replicate 2
[5] = 24 h, 1 µM, compound concentration 1 uM, replicate 1
[6] = 24 h, 1 µM, compound concentration 1 uM, replicate 2
[7] = 24 h, 10 µM, compound concentration 10 uM, replicate 1
[8] = 24 h, 10 µM, compound concentration 10 uM, replicate 2
[9] = 48 h, 1 µM, compound concentration 1 uM, replicate 1
[10] = 48 h, 1 µM, compound concentration 1 uM, replicate 2
[11] = 48 h, 10 µM, compound concentration 10 uM, replicate 1
[12] = 48 h, 10 µM, compound concentration 10 uM, replicate 2

C=CC(=O)Nc1cc2c(Nc3ccc(F)c(Cl)c3)ncnc2cc1OCCCN1CCOCC1.Cl.Cl [CANERTINIB DIHYDROCHLORIDE]
Population Apoptotic (%) [1]: 70% | Population Fragmented Nuclei (%) [1]: 22% | Population Healthy Nuclei (%) [1]: 35% | Population Hoechst High Intensity Objects (%) [1]: 22% | Population Membrane Permeable-Phenotype (%) [1]: 24% | Population Mitochondria Different-Phenotype (%) [1]: 76% | Population Mitotic Cells (%) [1]: 29% | Population Normal (%) [1]: 77% | Population Pyknosed Nuclei (%) [1]: 41% | Population Tubulin-Different-Phenotype (%) [1]: 82% | Total Cell Count [1]: 582 | Population Apoptotic (%) [2]: 47% | Population Fragmented Nuclei (%) [2]: 4% | Population Healthy Nuclei (%) [2]: 80% | Population Hoechst High Intensity Objects (%) [2]: 7% | Population Membrane Permeable-Phenotype (%) [2]: 17% | Population Mitochondria Different-Phenotype (%) [2]: 92% | Population Mitotic Cells (%) [2]: 52% | Population Normal (%) [2]: 92% | Population Pyknosed Nuclei (%) [2]: 14% | Population Tubulin-Different-Phenotype (%) [2]: 97% | Total Cell Count [2]: 863 | Population Apoptotic (%) [3]: 28% | Population Fragmented Nuclei (%) [3]: 14% | Population Healthy Nuclei (%) [3]: 60% | Population Hoechst High Intensity Objects (%) [3]: 13% | Population Membrane Permeable-Phenotype (%) [3]: 3% | Population Mitochondria Different-Phenotype (%) [3]: 12% | Population Mitotic Cells (%) [3]: 71% | Population Normal (%) [3]: 86% | Population Pyknosed Nuclei (%) [3]: 24% | Population Tubulin-Different-Phenotype (%) [3]: 12% | Total Cell Count [3]: 583 | Population Apoptotic (%) [4]: 8% | Population Fragmented Nuclei (%) [4]: 6% | Population Healthy Nuclei (%) [4]: 88% | Population Hoechst High Intensity Objects (%) [4]: 3% | Population Membrane Permeable-Phenotype (%) [4]: 2% | Population Mitochondria Different-Phenotype (%) [4]: 16% | Population Mitotic Cells (%) [4]: 91% | Population Normal (%) [4]: 96% | Population Pyknosed Nuclei (%) [4]: 5% | Population Tubulin-Different-Phenotype (%) [4]: 16% | Total Cell Count [4]: 1567 | Population Apoptotic (%) [5]: 79% | Population Fragmented Nuclei (%) [5]: 21% | Population Healthy Nuclei (%) [5]: 37% | Population Hoechst High Intensity Objects (%) [5]: 24% | Population Membrane Permeable-Phenotype (%) [5]: 8% | Population Mitochondria Different-Phenotype (%) [5]: 69% | Population Mitotic Cells (%) [5]: 20% | Population Normal (%) [5]: 75% | Population Pyknosed Nuclei (%) [5]: 40% | Population Tubulin-Different-Phenotype (%) [5]: 56% | Total Cell Count [5]: 612 | Population Apoptotic (%) [6]: 29% | Population Fragmented Nuclei (%) [6]: 5% | Population Healthy Nuclei (%) [6]: 80% | Population Hoechst High Intensity Objects (%) [6]: 10% | Population Membrane Permeable-Phenotype (%) [6]: 4% | Population Mitochondria Different-Phenotype (%) [6]: 67% | Population Mitotic Cells (%) [6]: 70% | Population Normal (%) [6]: 89% | Population Pyknosed Nuclei (%) [6]: 13% | Population Tubulin-Different-Phenotype (%) [6]: 54% | Total Cell Count [6]: 910 | Population Apoptotic (%) [7]: 21% | Population Fragmented Nuclei (%) [7]: 14% | Population Healthy Nuclei (%) [7]: 75% | Population Hoechst High Intensity Objects (%) [7]: 9% | Population Membrane Permeable-Phenotype (%) [7]: 6% | Population Mitochondria Different-Phenotype (%) [7]: 7% | Population Mitotic Cells (%) [7]: 78% | Population Normal (%) [7]: 90% | Population Pyknosed Nuclei (%) [7]: 9% | Population Tubulin-Different-Phenotype (%) [7]: 12% | Total Cell Count [7]: 665 | Population Apoptotic (%) [8]: 10% | Population Fragmented Nuclei (%) [8]: 24% | Population Healthy Nuclei (%) [8]: 73% | Population Hoechst High Intensity Objects (%) [8]: 2% | Population Membrane Permeable-Phenotype (%) [8]: 3% | Population Mitochondria Different-Phenotype (%) [8]: 3% | Population Mitotic Cells (%) [8]: 89% | Population Normal (%) [8]: 97% | Population Pyknosed Nuclei (%) [8]: 2% | Population Tubulin-Different-Phenotype (%) [8]: 8% | Total Cell Count [8]: 2738

CN(C)C(=O)N[C@H]1CC[C@H](CCN2CCN(c3cccc(Cl)c3Cl)CC2)CC1.Cl [CARIPRAZINE HYDROCHLORIDE]
Population Apoptotic (%) [1]: 48% | Population Fragmented Nuclei (%) [1]: 12% | Population Healthy Nuclei (%) [1]: 44% | Population Hoechst High Intensity Objects (%) [1]: 13% | Population Membrane Permeable-Phenotype (%) [1]: 1% | Population Mitochondria Different-Phenotype (%) [1]: 88% | Population Mitotic Cells (%) [1]: 51% | Population Normal (%) [1]: 86% | Population Pyknosed Nuclei (%) [1]: 42% | Population Tubulin-Different-Phenotype (%) [1]: 59% | Total Cell Count [1]: 326 | Population Apoptotic (%) [2]: 20% | Population Fragmented Nuclei (%) [2]: 4% | Population Healthy Nuclei (%) [2]: 42% | Population Hoechst High Intensity Objects (%) [2]: 4% | Population Membrane Permeable-Phenotype (%) [2]: 2% | Population Mitochondria Different-Phenotype (%) [2]: 32% | Population Mitotic Cells (%) [2]: 79% | Population Normal (%) [2]: 95% | Population Pyknosed Nuclei (%) [2]: 53% | Population Tubulin-Different-Phenotype (%) [2]: 24% | Total Cell Count [2]: 213 | Population Apoptotic (%) [3]: 85% | Population Fragmented Nuclei (%) [3]: 7% | Population Healthy Nuclei (%) [3]: 25% | Population Hoechst High Intensity Objects (%) [3]: 15% | Population Membrane Permeable-Phenotype (%) [3]: 1% | Population Mitochondria Different-Phenotype (%) [3]: 98% | Population Mitotic Cells (%) [3]: 14% | Population Normal (%) [3]: 84% | Population Pyknosed Nuclei (%) [3]: 67% | Population Tubulin-Different-Phenotype (%) [3]: 98% | Total Cell Count [3]: 285 | Population Apoptotic (%) [4]: 83% | Population Fragmented Nuclei (%) [4]: 4% | Population Healthy Nuclei (%) [4]: 16% | Population Hoechst High Intensity Objects (%) [4]: 6% | Population Membrane Permeable-Phenotype (%) [4]: 6% | Population Mitochondria Different-Phenotype (%) [4]: 96% | Population Mitotic Cells (%) [4]: 16% | Population Normal (%) [4]: 93% | Population Pyknosed Nuclei (%) [4]: 79% | Population Tubulin-Different-Phenotype (%) [4]: 93% | Total Cell Count [4]: 210 | Population Apoptotic (%) [5]: 46% | Population Fragmented Nuclei (%) [5]: 14% | Population Healthy Nuclei (%) [5]: 57% | Population Hoechst High Intensity Objects (%) [5]: 11% | Population Membrane Permeable-Phenotype (%) [5]: 1% | Population Mitochondria Different-Phenotype (%) [5]: 77% | Population Mitotic Cells (%) [5]: 53% | Population Normal (%) [5]: 88% | Population Pyknosed Nuclei (%) [5]: 27% | Population Tubulin-Different-Phenotype (%) [5]: 55% | Total Cell Count [5]: 379 | Population Apoptotic (%) [6]: 12% | Population Fragmented Nuclei (%) [6]: 2% | Population Healthy Nuclei (%) [6]: 63% | Population Hoechst High Intensity Objects (%) [6]: 2% | Population Membrane Permeable-Phenotype (%) [6]: 4% | Population Mitochondria Different-Phenotype (%) [6]: 34% | Population Mitotic Cells (%) [6]: 87% | Population Normal (%) [6]: 97% | Population Pyknosed Nuclei (%) [6]: 33% | Population Tubulin-Different-Phenotype (%) [6]: 33% | Total Cell Count [6]: 275 | Population Apoptotic (%) [7]: 90% | Population Fragmented Nuclei (%) [7]: 11% | Population Healthy Nuclei (%) [7]: 29% | Population Hoechst High Intensity Objects (%) [7]: 14% | Population Membrane Permeable-Phenotype (%) [7]: 0% | Population Mitochondria Different-Phenotype (%) [7]: 98% | Population Mitotic Cells (%) [7]: 9% | Population Normal (%) [7]: 85% | Population Pyknosed Nuclei (%) [7]: 59% | Population Tubulin-Different-Phenotype (%) [7]: 100% | Total Cell Count [7]: 289 | Population Apoptotic (%) [8]: 87% | Population Fragmented Nuclei (%) [8]: 3% | Population Healthy Nuclei (%) [8]: 37% | Population Hoechst High Intensity Objects (%) [8]: 7% | Population Membrane Permeable-Phenotype (%) [8]: 2% | Population Mitochondria Different-Phenotype (%) [8]: 97% | Population Mitotic Cells (%) [8]: 12% | Population Normal (%) [8]: 92% | Population Pyknosed Nuclei (%) [8]: 58% | Population Tubulin-Different-Phenotype (%) [8]: 96% | Total Cell Count [8]: 241 | Population Apoptotic (%) [9]: 29% | Population Fragmented Nuclei (%) [9]: 9% | Population Healthy Nuclei (%) [9]: 78% | Population Hoechst High Intensity Objects (%) [9]: 7% | Population Membrane Permeable-Phenotype (%) [9]: 0% | Population Mitochondria Different-Phenotype (%) [9]: 37% | Population Mitotic Cells (%) [9]: 70% | Population Normal (%) [9]: 92% | Population Pyknosed Nuclei (%) [9]: 12% | Total Cell Count [9]: 609 | Population Apoptotic (%) [10]: 10% | Population Fragmented Nuclei (%) [10]: 6% | Population Healthy Nuclei (%) [10]: 80% | Population Hoechst High Intensity Objects (%) [10]: 2% | Population Membrane Permeable-Phenotype (%) [10]: 2% | Population Mitochondria Different-Phenotype (%) [10]: 15% | Population Mitotic Cells (%) [10]: 89% | Population Normal (%) [10]: 97% | Population Pyknosed Nuclei (%) [10]: 13% | Population Tubulin-Different-Phenotype (%) [10]: 35% | Total Cell Count [10]: 516 | Population Apoptotic (%) [11]: 78% | Population Fragmented Nuclei (%) [11]: 16% | Population Healthy Nuclei (%) [11]: 41% | Population Hoechst High Intensity Objects (%) [11]: 15% | Population Membrane Permeable-Phenotype (%) [11]: 0% | Population Mitochondria Different-Phenotype (%) [11]: 99% | Population Mitotic Cells (%) [11]: 21% | Population Normal (%) [11]: 84% | Population Pyknosed Nuclei (%) [11]: 42% | Population Tubulin-Different-Phenotype (%) [11]: 94% | Total Cell Count [11]: 342 | Population Apoptotic (%) [12]: 82% | Population Fragmented Nuclei (%) [12]: 7% | Population Healthy Nuclei (%) [12]: 51% | Population Hoechst High Intensity Objects (%) [12]: 6% | Population Mitochondria Different-Phenotype (%) [12]: 95% | Population Mitotic Cells (%) [12]: 17% | Population Normal (%) [12]: 93% | Population Pyknosed Nuclei (%) [12]: 41% | Population Tubulin-Different-Phenotype (%) [12]: 92% | Total Cell Count [12]: 274
